Results from ChEMBL document CHEMBL1759877, “Identification and evaluation of soft coral diterpenes as inhibitors of HIF-2α induced gene expression” (Bioorg Med Chem Lett, 2011).
pEC50, pIC50: −log10 of the molar value.

Tests used:
[1] = target: Endothelial PAS domain-containing protein 1 (Homo sapiens, UniProt Q99814); assay: Inhibition of HIF-2alpha activity in human 786-O cells by luciferase assay; type: cell-based; details: for pEC50: read-out: EC50
Method in brief: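 Cells seeded at 5000 per well and allowed to attach overnight, then exposed to test samples or controls the next day. Incubation lasted one day so the HIF-2 signal could drop. Luciferin was then added to the cells and the luciferase signal read.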

[2] = Cytotoxicity against human 786-O cells by XTT assay; type: functional, cell-based; details: 786-0; for pIC50: Homo sapiens, read-out: IC50

Endothelial PAS domain-containing protein 1, sequence (Q99814 whole entry, the tested form may be a part): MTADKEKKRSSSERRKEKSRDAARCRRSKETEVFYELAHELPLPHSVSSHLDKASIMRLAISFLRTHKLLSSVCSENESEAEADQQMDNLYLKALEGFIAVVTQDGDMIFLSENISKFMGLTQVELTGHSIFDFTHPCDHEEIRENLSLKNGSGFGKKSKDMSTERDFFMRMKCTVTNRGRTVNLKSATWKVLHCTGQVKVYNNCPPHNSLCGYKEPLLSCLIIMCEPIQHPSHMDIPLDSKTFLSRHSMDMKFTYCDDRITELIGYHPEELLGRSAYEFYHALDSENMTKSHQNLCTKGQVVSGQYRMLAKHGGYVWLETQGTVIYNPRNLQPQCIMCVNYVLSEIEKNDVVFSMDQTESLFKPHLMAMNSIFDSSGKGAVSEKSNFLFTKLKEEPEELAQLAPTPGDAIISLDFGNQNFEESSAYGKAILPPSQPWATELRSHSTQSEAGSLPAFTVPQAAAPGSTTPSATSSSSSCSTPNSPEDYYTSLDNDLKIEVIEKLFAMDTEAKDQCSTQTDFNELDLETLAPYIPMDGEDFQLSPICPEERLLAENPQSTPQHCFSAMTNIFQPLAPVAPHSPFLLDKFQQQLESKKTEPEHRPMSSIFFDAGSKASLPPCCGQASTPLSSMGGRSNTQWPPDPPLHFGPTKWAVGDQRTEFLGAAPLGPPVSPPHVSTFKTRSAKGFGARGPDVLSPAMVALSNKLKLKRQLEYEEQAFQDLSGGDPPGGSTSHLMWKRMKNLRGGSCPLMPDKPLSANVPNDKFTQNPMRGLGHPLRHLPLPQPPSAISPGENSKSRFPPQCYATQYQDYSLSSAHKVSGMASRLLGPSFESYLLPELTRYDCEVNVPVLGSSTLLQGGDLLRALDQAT

Structure (SMILES) | EC50 [1] | pEC50 [1] | IC50 [2] | pIC50 [2]
C/C1=C\C=C(\C(C)C)CCC2=CCC[C@](C)(OC2=O)[C@H](O)CC1 | Not Active | – | Not Active | –
C=C1CC/C=C(/C)CC[C@@H]2C([C@@H](OC(C)=O)[C@H](C=C(C)C)OC(C)=O)=CO[C@H](OC(C)=O)[C@@H]12 | – | 5.47 | – | 5.28
C=C1C[C@@H](O)/C=C(/C)CC[C@@H]2C([C@@H](OC(C)=O)[C@H](C=C(C)C)OC(C)=O)=CO[C@H](OC(C)=O)[C@@H]12 | – | 5.21 | – | 4.58
C=C1CC[C@H](OO)C(=C)CC[C@@H]2C([C@@H](OC(C)=O)[C@H](C=C(C)C)OC(C)=O)=CO[C@H](OC(C)=O)[C@@H]12 | – | 4.93 | – | 4.85
C=C(C)/C1=C/C=C(\C)CC[C@@H](O)[C@]2(C)CCC=C(CC1)C(=O)O2 (relative stereo) | Not Active | – | Not Active | –

Further lines, with some results ahead:

EC50 [1] | pEC50 [1] | Structure (SMILES) | IC50 [2] | pIC50 [2]
– | 3.97 | C=C(C)[C@@H]1CC(=O)/C(C)=C/CC/C(C)=C/CC[C@]2(C)O[C@@H]2C1 | – | 3.83
– | 3.74 | CC1=C2CC/C(C)=C/CC[C@]3(C)O[C@@H]3CC/C(C)=C/[C@H]2OC1 | – | 3.54
Not Active | – | C/C1=C\CC[C@]2(C)O[C@@H]2CC/C(C)=C/C=C(/C(C)(C)O)CC1 | Not Active | –
– | 3.83 | COC(C)(C)/C1=C/C=C(\C)CC[C@H]2O[C@@]2(C)CC/C=C(\C)CC1 (relative stereo) | – | 3.87
